Converted amounts (≈) assume the structure as drawn.
What was measured:
Cryptococcus neoformans [1] = experiment: Growth inhibition of Cryptococcus neoformans ATCC 32264 at 7.8 ug/ml incubated for 48 hrs under dark condition by broth microdilution method relative to control; type: functional; conditions: ATCC 32264, 48 h, read-out: GI
Summary of the method: (§1)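 CLSI M27-A3 broth microdilution in RPMI-1640, DMSO ≤1%. Inoculum 1-5 × 10^3 CFU/mL. Incubated 48 h at 30 °C, dark. % inhibition = 100 − (OD405 test − sterility control)/(OD405 growth control − sterility control), with growth and sterility control wells. Triplicate.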

U-937 = experiment: Cytotoxicity against human U937 cells after 72 hrs by MTT assay; type: cell-based; conditions: u-937, 72 h
Summary of the method: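 Exponentially growing U-937 at 1 × 10^5 cells/mL in RPMI-1640 with 10% FBS were exposed to 200, 50, 12.5 and 3.125 µg/mL for 72 h at 37 °C, 5% CO2. MTT for 3 h, stopped with isopropanol/SDS, formazan read at 570 nm, blank-corrected. LC50 by Probit from % viability against untreated cells. Triplicate, at least two independent experiments.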

Plasmodium falciparum = experiment: Antiplasmodial activity against chloroquine-sensitive Plasmodium falciparum 3D7 assessed as reduction in parasitic LDH activity after 48 hrs by Malstat reagent based […] method; type: functional; conditions: 3D7, 48 h
Summary of the method: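 Unsynchronized P. falciparum 3D7 at 0.5% parasitemia and 1% hematocrit in RPMI with 3% Albumax II. Exposed to 100, 25, 6.25 and 1.56 µg/mL for 48 h at 37 °C under 90% N2/5% CO2/5% O2. After three freeze-thaw cycles, LDH measured with Malstat and NBT/PES, 1 h in the dark, read at 650 nm. IC50 by Probit; triplicate, ≥2 experiments.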

Pseudomonas aeruginosa = experiment: Antibacterial activity against Pseudomonas aeruginosa ATCC 27853 after 24 hrs by resazurin dye based microdilution assay; type: functional; conditions: ATCC 27853, 24 h
Summary of the method: (§2)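 MIC taken as the lowest concentration giving visible inhibition and/or by resazurin (1 mg/mL). Gentamicin was the control. Run in duplicate, repeated at least three times.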

Neisseria gonorrhoeae = experiment: Antibacterial activity against beta lactamase positive Neisseria gonorrhoeae ATCC 31426 by oxidase test; type: functional
Summary of the method: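 Agar dilution MIC on GC agar with 1% isovitalex containing increasing compound concentrations. Plates inoculated with about 1×10^4 CFU (5 µL). MIC is the lowest concentration that inhibited growth, with growth confirmed by oxidase test. Run in duplicate, repeated at least three times.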

Klebsiella pneumoniae [2] = experiment: Antibacterial activity against carbapenemase positive Klebsiella pneumoniae BAA 1705 after 24 hrs by resazurin dye based microdilution assay; type: functional; conditions: BAA 1705, 24 h; summary of the method: as §2
Candida albicans [3] = experiment: Growth inhibition of Candida albicans ATCC 10231 at 7.8 ug/ml incubated for 48 hrs under dark condition by broth microdilution method relative to control; type: functional; conditions: ATCC 10231, 48 h, read-out: GI; summary of the method: as §1
Cryptococcus neoformans [4] = experiment: Growth inhibition of Cryptococcus neoformans ATCC 32264 at 125 ug/ml incubated for 48 hrs under dark condition by broth microdilution method relative to control; type: functional; conditions: ATCC 32264, 48 h, read-out: GI; summary of the method: as §1
Cryptococcus neoformans [5] = experiment: Antifungal activity against Cryptococcus neoformans ATCC 32264 incubated for 48 hrs under dark condition by broth microdilution method; type: functional; conditions: ATCC 32264, 48 h
Summary of the method: (§3)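 CLSI M27-A3 broth microdilution in RPMI-1640, DMSO ≤1%, compounds at 250-0.98 µg/mL final. Inoculum 1-5 × 10^3 CFU/mL. Incubated 48 h at 30 °C in a moist dark chamber, read at OD405. MIC80 and MIC50 taken from % inhibition dose-response curves (mean ± SEM, triplicate). Amphotericin B was the positive control.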

Candida albicans [6] = experiment: Growth inhibition of Candida albicans ATCC 10231 at 15.62 ug/ml incubated for 48 hrs under dark condition by broth microdilution method relative to control; type: functional; conditions: ATCC 10231, 48 h, read-out: GI; summary of the method: as §1
Staphylococcus aureus [7] = experiment: Antibacterial activity against methicillin-resistant Staphylococcus aureus ATCC 43300 after 24 hrs by resazurin dye based microdilution assay; type: functional; conditions: ATCC 43300, 24 h
Summary of the method: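 Broth microdilution in Mueller Hinton broth, inoculum 5 × 10^5 – 8 × 10^5. Compound stocks diluted in MHB with 5% DMSO and 0.1% Tween 80. Incubation 24 h at 35-37 °C. MIC is the lowest concentration with visible growth inhibition and/or by resazurin (1 mg/mL) read-out. Gentamicin as control. Run in duplicate, replicated at least three times.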

Cryptococcus neoformans [8] = experiment: Growth inhibition of Cryptococcus neoformans ATCC 32264 at 31.25 ug/ml incubated for 48 hrs under dark condition by broth microdilution method relative to control; type: functional; conditions: ATCC 32264, 48 h, read-out: GI; summary of the method: as §1
Candida albicans [9] = experiment: Antifungal activity against Candida albicans ATCC 10231 incubated for 48 hrs under dark condition by broth microdilution method; type: functional; conditions: ATCC 10231, 48 h; summary of the method: as §3
Klebsiella pneumoniae [10] = experiment: Antibacterial activity against ESBL positive Klebsiella pneumoniae ATCC 700603 after 24 hrs by resazurin dye based microdilution assay; type: functional; conditions: Klebsiella pneumoniae, 700603, 24 h; summary of the method: as §2
Candida albicans [11] = experiment: Growth inhibition of Candida albicans ATCC 10231 at 125 ug/ml incubated for 48 hrs under dark condition by broth microdilution method relative to control; type: functional; conditions: ATCC 10231, 48 h, read-out: GI; summary of the method: as §1
Cryptococcus neoformans [12] = experiment: Growth inhibition of Cryptococcus neoformans ATCC 32264 at 250 ug/ml incubated for 48 hrs under dark condition by broth microdilution method relative to control; type: functional; conditions: ATCC 32264, 48 h, read-out: GI; summary of the method: as §1
Candida albicans [13] = experiment: Growth inhibition of Candida albicans ATCC 10231 at 31.25 ug/ml incubated for 48 hrs under dark condition by broth microdilution method relative to control; type: functional; conditions: ATCC 10231, 48 h, read-out: GI; summary of the method: as §1
Candida albicans [14] = experiment: Growth inhibition of Candida albicans ATCC 10231 at 250 ug/ml incubated for 48 hrs under dark condition by broth microdilution method relative to control; type: functional; conditions: ATCC 10231, 48 h, read-out: GI; summary of the method: as §1
Trypanosoma cruzi = experiment: Antitrypanosomal activity against Trypanosoma cruzi Tulahuen intracellular amastigote harboring LacZ infected in human U937 cells after 72 hrs by CPRG/Nonidet reagent based spectrophotometric method; type: functional, cell-based; conditions: U-937, 72 h
Summary of the method: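 U-937 cells at 2.5 × 10^5 cells/mL in RPMI-1640 with 10% serum and 0.1 µg/mL PMA were infected with β-galactosidase-transfected Tulahuen epimastigotes at 5 parasites per cell. Infected cells were exposed to 50, 12.5, 3.125 and 0.78 µg/mL for 72 h. CPRG (100 uM) and 0.1% Nonidet P-40 were added for 3 h, read at 570 nm. EC50 by Probit. Triplicate, at least two experiments; benznidazole as reference.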

Leishmania panamensis = experiment: Antileshmanial activity against EpiR/GFP fused Leishmania panamensis MHOM/CO/87/UA140 intracellular amastigotes infected in human […] cells after 72 hrs by flow cytometric method; type: functional, cell-based; conditions: MHOM/CO/87/UA140, 72 h
Summary of the method: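 PMA-treated U-937 cells (3 × 10^5 cells/mL) infected with stationary-phase GFP L. panamensis promastigotes (15:1), 3 h at 34 °C, then washed. After 24 h, compounds added at 50, 12.5, 3.125 and 0.78 µg/mL for 72 h at 37 °C. EC50 by Probit; triplicate, two experiments.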

Staphylococcus aureus [15] = experiment: Antibacterial activity against methicillin-sensitive Staphylococcus aureus ATCC 25923 after 24 hrs by resazurin dye based microdilution assay; type: functional; conditions: ATCC 25923, 24 h; summary of the method: as §2
Escherichia coli = experiment: Antibacterial activity against Escherichia coli ATCC 25922 after 24 hrs by resazurin dye based microdilution assay; type: functional; conditions: ATCC 25922, 24 h; summary of the method: as §2
Staphylococcus aureus [16] = experiment: Antibacterial activity against vancomycin-intermediate Staphylococcus aureus after 24 hrs by resazurin dye based microdilution assay; type: functional; summary of the method: as §2
Candida albicans [17] = experiment: Growth inhibition of Candida albicans ATCC 10231 at 3.4 ug/ml incubated for 48 hrs under dark condition by broth microdilution method relative to control; type: functional; conditions: ATCC 10231, 48 h, read-out: GI
Cryptococcus neoformans [18] = experiment: Growth inhibition of Cryptococcus neoformans ATCC 32264 at 15.62 ug/ml incubated for 48 hrs under dark condition by broth microdilution method relative to control; type: functional; conditions: ATCC 32264, 48 h, read-out: GI; summary of the method: as §1
Cryptococcus neoformans [19] = experiment: Growth inhibition of Cryptococcus neoformans ATCC 32264 at 62.5 ug/ml incubated for 48 hrs under dark condition by broth microdilution method relative to control; type: functional; conditions: ATCC 32264, 48 h, read-out: GI; summary of the method: as §1
Cryptococcus neoformans [20] = experiment: Growth inhibition of Cryptococcus neoformans ATCC 32264 at 3.4 ug/ml incubated for 48 hrs under dark condition by broth microdilution method relative to control; type: functional; conditions: ATCC 32264, 48 h, read-out: GI
Candida albicans [21] = experiment: Growth inhibition of Candida albicans ATCC 10231 at 62.5 ug/ml incubated for 48 hrs under dark condition by broth microdilution method relative to control; type: functional; conditions: ATCC 10231, 48 h, read-out: GI; summary of the method: as §1

Row | SMILES | inhibition of growth at 7.8 µg/mL (Cryptococcus neoformans [1]) [%] | LC50 (U-937) [µg/mL] | EC50 (Plasmodium falciparum) [µg/mL] | MIC (Pseudomonas aeruginosa) [µg/mL] | MIC (Neisseria gonorrhoeae) [µg/mL] | MIC (Klebsiella pneumoniae [2]) [µg/mL] | inhibition of growth at 7.8 µg/mL (Candida albicans [3]) [%] | inhibition of growth at 125 µg/mL (Cryptococcus neoformans [4]) [%] | MIC50 (Cryptococcus neoformans [5]) [µg/mL] | MIC80 (Cryptococcus neoformans [5]) [µg/mL] | inhibition of growth at 15.62 µg/mL (Candida albicans [6]) [%] | MIC (Staphylococcus aureus [7]) [µg/mL] | inhibition of growth at 31.25 µg/mL (Cryptococcus neoformans [8]) [%] | MIC50 (Candida albicans [9]) [µg/mL] | MIC80 (Candida albicans [9]) [µg/mL] | MIC (Klebsiella pneumoniae [10]) [µg/mL] | inhibition of growth at 125 µg/mL (Candida albicans [11]) [%] | inhibition of growth at 250 µg/mL (Cryptococcus neoformans [12]) [%] | inhibition of growth at 31.25 µg/mL (Candida albicans [13]) [%] | inhibition of growth at 250 µg/mL (Candida albicans [14]) [%] | other results
1 | CC(=O)N1N=C(c2ccc(Br)cc2)CC1c1cccc(Nc2ccnc3cc(Cl)ccc23)c1 (stereo not given) | 16.9 | 10.2 (≈ 19.6 µM) | 50.1 (≈ 96.3 µM) | > 1000 | > 1000 | > 1000 | 13.9 | 48.4 | 250 (≈ 481 µM) | ≥ 250 | 15 | > 1000 | 19.6 | ≥ 250 | ≥ 250 | > 1000 | 27.9 | 71.2 | 15.7 | 29.9 | EC50 (Trypanosoma cruzi): 3.7 µg/mL (≈ 7.12 µM); EC50 (Leishmania panamensis): 3.66 µg/mL (≈ 7.04 µM); MIC (Staphylococcus aureus [15]): > 1000 µg/mL; MIC (Escherichia coli): > 1000 µg/mL; MIC (Staphylococcus aureus [16]): > 1000 µg/mL; inhibition of growth at 3.4 µg/mL (Candida albicans [17]): 13.7%; inhibition of growth at 15.62 µg/mL (Cryptococcus neoformans [18]): 18.3%; inhibition of growth at 62.5 µg/mL (Cryptococcus neoformans [19]): 23.6%; inhibition of growth at 3.4 µg/mL (Cryptococcus neoformans [20]): 15.4%; inhibition of growth at 62.5 µg/mL (Candida albicans [21]): 19.1%
2 | O=C(/C=C/c1cccc(Nc2ccnc3cc(Cl)ccc23)c1)c1ccc(Cl)cc1 | 82 | 0.7 (≈ 1.67 µM) | 209 (≈ 497 µM) | > 1000 | > 1000 | > 1000 | 29 | 100 | 7.8 (≈ 18.6 µM) | 7.8 (≈ 18.6 µM) | 39.4 | > 1000 | 100 | 62.5 (≈ 149 µM) | ≥ 250 | > 1000 | 68.2 | 100 | 41.8 | 78.4 | EC50 (Trypanosoma cruzi): 0.72 µg/mL (≈ 1.72 µM); EC50 (Leishmania panamensis): 0.79 µg/mL (≈ 1.88 µM); MIC (Staphylococcus aureus [15]): > 1000 µg/mL; MIC (Escherichia coli): > 1000 µg/mL; MIC (Staphylococcus aureus [16]): > 1000 µg/mL; inhibition of growth at 3.4 µg/mL (Candida albicans [17]): 15.3%; inhibition of growth at 15.62 µg/mL (Cryptococcus neoformans [18]): 89%; inhibition of growth at 62.5 µg/mL (Cryptococcus neoformans [19]): 100%; inhibition of growth at 3.4 µg/mL (Cryptococcus neoformans [20]): 49.8%; inhibition of growth at 62.5 µg/mL (Candida albicans [21]): 50.3%
